Where a SMILES comes first, the peptide text is derived from it. The star is where a group is joined. X1 = C[C@]12CC[C@@H]3c4ccc(OCC(=O)*)cc4CC[C@H]3[C@@H]1CCC2O
What was measured:
Mus musculus [1] = assay: Effect on serum phosphorous level in mouse at […] mmol/kg, ip; assay type: functional
How it was run: (§1)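 OVX Kuiming mice dosed i.p. daily for 4 weeks in 0.5% CMC. Blood taken retro-orbitally on the day after the last dose, stood 30 min, spun at 3000 g for 20 min, serum stored at -20 °C. Calcium by o-methylphenolphthalein complexone, phosphorus by molybdenum blue, ALP by activity with disodium phenylphosphate substrate.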

Mus musculus [2] = assay: Effect on serum phosphorus level in ovariectomized mouse at 0.1103 mmol/kg, ip once daily for 4 weeks; assay type: functional; how it was run: as §1
Mus musculus [3] = assay: Effect on calcium level in mouse femur at 0.011 mmol/kg, ip; assay type: functional
How it was run: (§2)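 Dose-response in OVX Kuiming mice, i.p. daily for 4 weeks in 0.5% CMC at 11.03, 55.15 or 110.3 × 10-3 mmol/kg. Left femur: length, then defatting, drying at 120 °C for 6 h (dry weight), ashing at 800 °C for 8 h. Ash/dry ratio gives mineral content. Ash Ca and P measured colorimetrically. Liver, lung and spleen weighed directly. n = 12, ANOVA.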

Mus musculus [4] = assay: Effect on femur length in recipient mouse at 0.055 mmol/kg, ip; assay type: functional; how it was run: as §2
Mus musculus [5] = assay: Effect on dry weight of femurs in ovariectomized mouse at 0.1103 mmol/kg, ip once daily for 4 weeks; assay type: functional, Femur
How it was run: (§3)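 Female Kuiming mice (7 weeks, 30.7 ± 3.1 g) ovariectomized, sham group abdominorotomy. From day 5, i.p. once daily for 4 weeks at 110.3 × 10-3 mmol/kg in 0.5% CMC. Left femur cleaned, length measured, defatted in chloroform-methanol (2:1, 2 × 3 h), dried 120 °C 6 h for dry weight, ashed 800 °C 8 h. Mineral content = ash/dry weight. Ash dissolved in 6 N HCl and diluted. Ca by o-methylphenolphthalein complexone, P by molybdenum blue. Lungs and livers weighed directly.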

Mus musculus [6] = assay: Effect on femur length in recipient mouse at 0.011 mmol/kg, ip; assay type: functional; how it was run: as §2
Mus musculus [7] = assay: Effect on lenght of femur in mouse at 0.110 mmol/kg, po; assay type: functional
How it was run: (§4)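 Female Kuiming mice (7 weeks old, 30.7 ± 3.1 g) under abdominal OVX, sham group abdominorotomy only. From day 5 after surgery, dosed orally once daily for 4 weeks at 110.3 × 10-3 mmol/kg in 0.5% CMC (0.2 mL), vehicle group CMC alone. Blood drawn retro-orbitally, then left femur and organs removed under pentobarbital (40.0 mg/kg, i.p.).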

Mus musculus [8] = assay: Effect on liver weight in mouse at 0.1103 mmol/kg, po; assay type: functional; how it was run: as §4
Mus musculus [9] = assay: Effect on serum calcium level in mouse at 0.055 mmol/kg, ip; assay type: functional
How it was run: (§5)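 Dose-response in OVX Kuiming mice, i.p. daily for 4 weeks in 0.5% CMC at 11.03, 55.15 or 110.3 × 10-3 mmol/kg. Serum from retro-orbital blood (3000 g, 20 min). Calcium by o-methylphenolphthalein complexone, phosphorus by molybdenum blue, ALP by activity on disodium phenylphosphate. n = 12, ANOVA.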

Mus musculus [10] = assay: Effect on liver weight in mouse at 0.055 mmol/kg, ip; assay type: functional; how it was run: as §2
Mus musculus [11] = assay: Effect on mineral content in ovariectomized mouse at 0.1103 mmol/kg, ip once daily for 4 weeks; assay type: functional; how it was run: as §3
Mus musculus [12] = assay: Effect on femur length in ovariectomized mouse at 0.1103 mmol/kg, ip once daily for 4 weeks; assay type: functional; how it was run: as §3
Mus musculus [13] = assay: Effect on serum phosphorous level in mouse at 0.055 mmol/kg, ip; assay type: functional; how it was run: as §5
Mus musculus [14] = assay: Effect on spleen weight in mouse at 0.011 mmol/kg, ip; assay type: functional; how it was run: as §2
Mus musculus [15] = assay: Effect on serum ALP level in mouse at 0.055 mmol/kg, ip; assay type: functional; how it was run: as §5
Mus musculus [16] = assay: Effect on femur ash weight in recipient mouse at 0.011 mmol/kg, ip; assay type: functional; how it was run: as §2
Mus musculus [17] = assay: Effect on serum phosphorous level in mouse at 0.011 mmol/kg, ip; assay type: functional; conditions: in the assay text read “0.11 mmol/kg” for “0.011 mmol/kg”; how it was run: as §5
Mus musculus [18] = assay: Effect on liver weight in ovariectomized mouse at 0.110 mmol/kg, ip once daily for 4 weeks; assay type: functional; how it was run: as §3
Mus musculus [19] = assay: Effect on dry weight of femurs in recipient mouse at 0.055 mmol/kg, ip; assay type: functional, Femur; how it was run: as §2
Mus musculus [20] = assay: Effect on lung weight in mouse at 0.011 mmol/kg, ip; assay type: functional; how it was run: as §2
Mus musculus [21] = assay: Effect on dry weight of femur in recipient mouse at 0.011 mmol/kg, ip; assay type: functional; how it was run: as §2
Mus musculus [22] = assay: Effect on lung weight in mouse at 0.055 mmol/kg, ip; assay type: functional; how it was run: as §2
Mus musculus [23] = assay: Effect on serum ALP level in mouse at 0.1103 mmol/kg, ip; assay type: functional; how it was run: as §1
Mus musculus [24] = assay: Effect on serum ALP level in mouse at 0.1103 mmol/kg, po; assay type: functional
How it was run: (§6)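 Oral OVX Kuiming mouse model, dosed daily for 4 weeks at 110.3 × 10-3 mmol/kg in 0.5% CMC. Retro-orbital blood stood 30 min at room temperature and was spun at 3000 g for 20 min. Serum kept at -20 °C. Calcium read by o-methylphenolphthalein complexone, phosphorus by molybdenum blue, ALP by activity on disodium phenylphosphate substrate.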

Mus musculus [25] = assay: Effect on calcium level in ovariectomized mouse at 0.1103 mmol/kg, ip once daily for 4 weeks; assay type: functional; how it was run: as §3
Mus musculus [26] = assay: Effect on uterus weight in ovariectomized mouse at 0.1103 mmol/kg, ip once daily for 4 weeks; assay type: functional
How it was run: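 Female Kuiming mice (7 weeks old, 30.7 ± 3.1 g), abdominal OVX under pentobarbital (40.0 mg/kg i.p.). From day 5 after surgery, i.p. injection once daily for 4 weeks, compound in aqueous 0.5% CMC prepared just before use. The day after the last dose, mice were anesthetized and killed, and lungs, livers, spleens and uteri were removed and weighed directly. n = 12, ANOVA, p < 0.05.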

Mus musculus [27] = assay: Effect on mineral level in mouse femur at 0.011 mmol/kg, ip; assay type: functional; conditions: in the assay text read “0.11 mmol/kg” for “0.011 mmol/kg”; how it was run: as §2
Mus musculus [28] = assay: Effect on dry weight of femurs in mouse at 0.1103 mmol/kg, po; assay type: functional, Femur; how it was run: as §4
Mus musculus [29] = assay: Effect on lung weight in mouse at 0.1103 mmol/kg, po; assay type: functional; how it was run: as §4
Mus musculus [30] = assay: Increase in body weight in ovariectomized mouse at 0.1103 mmol/kg, ip once daily for 4 weeks; assay type: functional
How it was run: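 Female Kuiming mice (30.7 ± 3.1 g) underwent abdominal OVX; the sham group had abdominorotomy only. From day 5 after surgery, i.p. dosing once daily for 4 weeks at 110.3 × 10-3 mmol/kg in aqueous 0.5% CMC. Body weight was recorded on the day of the last administration.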

Mus musculus [31] = assay: Effect on femur ash weight in mouse at 0.1103 mmol/kg, po; assay type: functional; how it was run: as §4
Mus musculus [32] = assay: Effect on calcium level in mouse at 0.1103 mmol/kg, po; assay type: functional; how it was run: as §4
Mus musculus [33] = assay: Effect on lung weight in ovariectomized mouse at 0.1103 mmol/kg, ip once daily for 4 weeks; assay type: functional; how it was run: as §3
Mus musculus [34] = assay: Effect on serum calcium level in mouse at 0.1103 mmol/kg, po; assay type: functional; how it was run: as §6
Mus musculus [35] = assay: Effect on serum ALP level in mouse at 0.011 mmol/kg, ip; assay type: functional; how it was run: as §5
Mus musculus [36] = assay: Effect on spleen weight in mouse at 0.1103 mmol/kg, po; assay type: functional; how it was run: as §4
Mus musculus [37] = assay: Effect on serum calcium level in mouse at 0.1103 mmol/kg, ip; assay type: functional; how it was run: as §1

In the case of `CC(C)[C@H](NC(=O)[C@H](CC(=O)O)NC(=O)CNC(=O)[C@H](CCCNC(=N)N)NC(=O)COc1ccc2c(c1)CC[C@@H]1[C@@H]2CC[C@]2(C)C(O)CC[C@@H]12)C(=O)O` (some centres not stated) (X1-RGDV-OH), the Activity (Mus musculus [1]) is reported as 1.6 mmol/L, the Activity (Mus musculus [2]) is reported as 1.6 mmol/L and the Activity (Mus musculus [3]) is reported as 42.1%. For the same molecule, the Activity (Mus musculus [4]) was 1.643 cm, the Activity (Mus musculus [5]) was 63.7 mg and the Activity (Mus musculus [6]) was 1.64 cm. It also gave an Activity (Mus musculus [7]) of 1.614 cm, an Activity (Mus musculus [8]) of 1.337 g and an Activity (Mus musculus [9]) of 2.084 mmol/L. For the same molecule, the Activity (Mus musculus [10]) was 1.462 g, the Ratio (Mus musculus [11]) was 0.63 and the Activity (Mus musculus [12]) was 1.64 cm. For the same molecule, the Activity (Mus musculus [13]) was 1.586 mmol/L, the Activity (Mus musculus [14]) was 156 mg and the Activity (Mus musculus [15]) was 32.786 U/L. The Activity (Mus musculus [16]) was 20.6 mg, the Activity (Mus musculus [17]) was 1.6 mmol/L and the Activity (Mus musculus [18]) was 1.363 g. For the same molecule, the Activity (Mus musculus [19]) was 57.5 mg, the Activity (Mus musculus [20]) was 188 mg and the Activity (Mus musculus [21]) was 50.9 mg. The Activity (Mus musculus [22]) was 179 mg, the Activity (Mus musculus [23]) was 30.5 U/L and the Activity (Mus musculus [24]) was 34.521 U/L. The Activity (Mus musculus [25]) was 58.35%, the Activity (Mus musculus [26]) was 50.3 mg and the Ratio (Mus musculus [27]) was 0.63. For the same molecule, the Activity (Mus musculus [28]) was 68.4 mg, the Activity (Mus musculus [29]) was 163 mg and the Activity (Mus musculus [30]) was 35.2 g. For the same molecule, the Activity (Mus musculus [31]) was 33.7 mg, the Activity (Mus musculus [32]) was 52.197% and the Activity (Mus musculus [33]) was 162 mg. For the same molecule, the Activity (Mus musculus [34]) was 2.04 mmol/L, the Activity (Mus musculus [35]) was 38.5 U/L and the Activity (Mus musculus [36]) was 134 mg. It also gave an Activity (Mus musculus [37]) of 2.005 mmol/L.

Source: ChEMBL document CHEMBL1145431, “Improved anti-osteoporosis potency and reduced endometrial membrane hyperplasia during hormone replacement therapy with estrogen-RGD peptide conjugates” (2007)
